For one data set, the target named is CYP3A4 (Homo sapiens, UniProt P08684). The experiment in a line: Inhibitory concentration value against human cytochrome P-450 3A4. In outline:
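Human liver microsomes (0.4 mg) in 0.05 M potassium phosphate, pH 7.5, with an NADPH-generating system, DETAPAC and 3 mM MgCl2. Inhibitor at 0.02–400 µM. Started with 0.2 mM testosterone and run 30 min at 37 °C with shaking. Stopped with ethyl acetate, then extracted. 6β-hydroxytestosterone measured by reverse-phase HPLC with UV detection at 254 nm. IC50 values are the mean of at least three determinations ± SD.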

The target of another data set is CYP2D6 (Homo sapiens, UniProt P10635). The experiment in a line: Inhibitory concentration value against human cytochrome P-450 2D6. The procedure, abridged:
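Baculovirus insect-cell microsomes coexpressing each CYP with reductase and b5, in 0.2 M potassium phosphate pH 8.0. Vivid blue substrate O-dealkylation used 5 µM substrate with 10 nM enzyme for 2B6, 10 µM with 5 nM for 2C19, 10 µM with 10 nM for 2D6, and 10 µM with 5 nM for 2E1. Inhibitor 0.02–400 or 0.14–300 µM. NADPH-generating system, 40 min at room temperature, fluorescence 405/460 nm. IC50 is the mean of three ± SD.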

For a further data set, the target named is CYP2E1 (Homo sapiens, UniProt P05181). The experiment in a line: Inhibitory concentration value against human cytochrome P-450 2E1. In outline: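 Baculovirus-expressed CYP2E1 (co-expressing P450 reductase and cytochrome b5), 5 nM final, with 10 µM Vivid blue substrate in 0.2 M potassium phosphate pH 8.0. Inhibitor at eight levels from 0.02 to 400 µM, or six from 0.14 to 300 µM. Started with an NADPH-generating system, then 40 min at room temperature. O-dealkylated product read by fluorescence (ex 405/em 460 nm). IC50 is the mean of three experiments.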
Chain of CYP2E1 (P05181 whole entry): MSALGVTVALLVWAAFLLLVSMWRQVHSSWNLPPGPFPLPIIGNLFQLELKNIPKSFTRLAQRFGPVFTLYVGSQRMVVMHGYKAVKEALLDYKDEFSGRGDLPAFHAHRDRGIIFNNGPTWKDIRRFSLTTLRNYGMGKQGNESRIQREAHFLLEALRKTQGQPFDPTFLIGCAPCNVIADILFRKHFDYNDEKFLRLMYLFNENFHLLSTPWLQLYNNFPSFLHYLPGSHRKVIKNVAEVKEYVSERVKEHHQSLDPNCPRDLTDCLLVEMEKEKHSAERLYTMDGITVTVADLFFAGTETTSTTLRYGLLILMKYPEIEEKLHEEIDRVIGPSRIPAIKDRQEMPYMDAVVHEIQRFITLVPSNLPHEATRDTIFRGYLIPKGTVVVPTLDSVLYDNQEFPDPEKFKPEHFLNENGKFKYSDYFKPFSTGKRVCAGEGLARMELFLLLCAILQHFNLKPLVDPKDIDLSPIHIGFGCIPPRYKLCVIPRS

Chain of CYP2D6 (P10635 whole entry): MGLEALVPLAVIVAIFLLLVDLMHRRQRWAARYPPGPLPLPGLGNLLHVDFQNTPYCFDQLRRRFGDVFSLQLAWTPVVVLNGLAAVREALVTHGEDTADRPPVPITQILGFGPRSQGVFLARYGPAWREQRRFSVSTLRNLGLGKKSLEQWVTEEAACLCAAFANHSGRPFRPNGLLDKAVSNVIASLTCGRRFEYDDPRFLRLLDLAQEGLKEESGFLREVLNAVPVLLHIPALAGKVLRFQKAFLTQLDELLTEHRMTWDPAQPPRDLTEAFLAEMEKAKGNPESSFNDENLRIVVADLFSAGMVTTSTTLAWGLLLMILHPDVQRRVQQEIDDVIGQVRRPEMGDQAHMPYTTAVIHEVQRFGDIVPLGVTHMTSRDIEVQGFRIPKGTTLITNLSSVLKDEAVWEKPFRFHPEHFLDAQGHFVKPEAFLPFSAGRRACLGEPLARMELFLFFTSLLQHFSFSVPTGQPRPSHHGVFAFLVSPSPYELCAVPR
Chain of CYP3A4 (P08684 whole entry): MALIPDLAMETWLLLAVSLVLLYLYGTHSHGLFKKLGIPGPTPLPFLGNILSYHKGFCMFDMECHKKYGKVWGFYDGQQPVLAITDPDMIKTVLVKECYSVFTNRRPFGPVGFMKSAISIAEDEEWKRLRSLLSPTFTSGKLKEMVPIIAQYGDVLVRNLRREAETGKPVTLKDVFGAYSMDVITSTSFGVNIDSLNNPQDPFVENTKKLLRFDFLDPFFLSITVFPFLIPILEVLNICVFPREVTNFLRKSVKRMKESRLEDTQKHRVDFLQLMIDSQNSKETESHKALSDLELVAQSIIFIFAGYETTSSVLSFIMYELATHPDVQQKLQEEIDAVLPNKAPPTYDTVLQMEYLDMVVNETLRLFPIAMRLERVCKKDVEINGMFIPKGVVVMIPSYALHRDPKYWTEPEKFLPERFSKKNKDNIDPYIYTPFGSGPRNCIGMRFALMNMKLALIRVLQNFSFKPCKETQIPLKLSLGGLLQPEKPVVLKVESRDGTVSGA

Turning to `NCc1ccc(-c2cccnc2)s1` [US8609708, 31], the half-maximal inhibitory concentration (IC50) was determined as 77.5 µM against CYP3A4 and 197 µM against CYP2D6.
For `O=NCc1ccc(-c2cccnc2)o1` [US8609708, 24], the IC50 against CYP3A4, against CYP2D6 and on CYP2E1 was over 400 µM in each case.

The record behind these values is BindingDB's records for doi:10.1021/jm049696n (Human Biomolecular Research Institute, 2005).
